Screening data (PubChem)
T cruzi repl: blocks replication of Trypanosoma cruzi; T. cruzi beta-gal in NIH3T3, luminescence, 90 h; inhibition, % (test concentration not listed); 300,000 compounds, 1.4% hits; AID 1885;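 active = mean inhibition across valid replicates above about 55%, limit read from the data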;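 also: signal also drops with host cell toxicity which is not excluded here; higher percent means less beta-gal luminescence so fewer parasites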
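Read-out: Parasite load inhibition, % | Test system: Mouse NIH/3T3 fibroblasts infected with β-gal-expressing T. cruzi Tulahuen C4 | Amount: 5,000 cells/well | Medium: DMEM, 2% fetal bovine serum | Signal: GalScreen β-gal luminescence, detergent lysis, 60 min | Timing: 3 h attach, ≥90 h co-culture | Also added: Tulahuen C4 trypomastigotes, 5000/well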
CSC inhib: blocks cancer stem cells. cancer stem cell-like cells viability, luminescence. AID 2717. inhibition, % at 7.5 µM. 300,000 compounds, 1.1% hits; in the data active = inhibition above about 75%; tested in HMLE shEcad cells
Calb FLC: C. albicans growth modulation with fluconazole; C. albicans CaCi-2 + fluconazole, Alamar Blue growth, 48 h; growth inhibition, % (test concentration not listed); 300,000 compounds, 0.57% hits;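 active = growth inhibition above about 58% in most replicates, limit read from the data, passing the limit was not always enough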;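 also: all wells also contain fluconazole at 8 µg/ml as a sub-toxic cotreatment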
HIF act: HIF pathway transcriptional activation; U2OS HRE-luciferase reporter, luminescence; normalized: DMSO 0%, desferrioxamine 100%; activation, % at 7.5 µM (by protocol); 300,000 compounds, 0.32% hits; AID 1910;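 active = mean activation of at least 10% of the iron chelator positive control signal, with at least half of replicates also reaching 10%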
PolyA inh: blocks polyadenylation in yeast reporter cells | S. cerevisiae SKY197-pL101 polyadenylation reporter, beta-gal luminescence; efflux-impaired pdr1/pdr3 knockout yeast; score 100 = 6 SD above DMSO | activity score, % at 12 µM | 300,000 compounds, 0.02% hits | AID 1875;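 active = lowest replicate activity score at least 50, where 100 means six control SD above control mean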;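 also: yeast exposed to compound for 9 h at 30 °C; higher score means more reporter readthrough which indicates perturbed polyadenylation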
Beta cell apopt: blocks beta cell apoptosis. INS-1E cytokine-induced death, ATP luminescence, 48 h; percent of positive-control rescue, neutral wells zero. protection from apoptosis, % (no concentration beside the values). 300,000 compounds, 0.8% hits;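 active = Every replicate reaches about 75%, or at least half do and their mean reaches it too, limit read from the data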;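 also: higher means more ATP so stronger rescue from cytokine killing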
Numbers stand for hits. Hits are enriched below; roughly 3.1% of the tested compounds scored in any of these assays.

For COc1ccc(C(NC(C)=O)c2ccc3cccnc3c2O)c(OC)c1 (stereo unspecified) the results were T cruzi repl inactive, CSC inhib inactive, Calb FLC inactive, HIF act 64.6, PolyA inh inactive and Beta cell apopt 108.8.
For Cc1cccc2cc(CN(Cc3cccs3)Cc3nnnn3Cc3ccccc3)c(=O)[nH]c12 the results were T cruzi repl 63.2, CSC inhib inactive, Calb FLC inactive, HIF act inactive, PolyA inh inactive and Beta cell apopt inactive.
Cc1ccc(/C=N/NC(=O)c2c(-c3ccccc3)noc2C)c(O)c1 was read as T cruzi repl inactive, CSC inhib inactive, Calb FLC 112, HIF act 18, PolyA inh inactive and Beta cell apopt 93.
For N=C1/C(=C\c2ccc(SCc3ccccc3)o2)C(=O)N=C2SC=NN12 the results were T cruzi repl inactive, CSC inhib inactive, Calb FLC 78, HIF act inactive, PolyA inh inactive and Beta cell apopt inactive.
Screening CN(CC(=O)Nc1cccc(F)c1)C(=O)CC1CCCCC1 returned T cruzi repl inactive, CSC inhib inactive, Calb FLC inactive, HIF act inactive, PolyA inh inactive and Beta cell apopt inactive.
`Cn1c(-c2ccccc2)cc2c3no[n+]([O-])c3ccc21` gave T cruzi repl 73.3, CSC inhib 107.6, Calb FLC inactive, HIF act inactive, PolyA inh inactive and Beta cell apopt 106.1.
COc1ccc(S(=O)(=O)N(C)C[C@H]2Oc3ccc(NC(=O)Nc4c(C)noc4C)cc3C(=O)N([C@H](C)CO)C[C@@H]2C)cc1 was read as CSC inhib inactive and Beta cell apopt inactive.
CCn1ncc(C2=NOC(C(=O)Nc3ccc4c(c3)OCO4)C2)c1C (stereo unspecified) was read as T cruzi repl inactive, CSC inhib inactive, Calb FLC inactive, HIF act 110, PolyA inh inactive and Beta cell apopt inactive.
CCOc1ccc(C(=O)CC(C(=O)O)N2CCCCC2)cc1 (stereo unspecified) was read as Beta cell apopt inactive.
Screening Cc1ccc(C)c(N(CC(=O)NC2CCCC2)C(=O)c2cc3cc4cccc(C)c4nc3s2)c1 returned T cruzi repl inactive, CSC inhib inactive, Calb FLC inactive, PolyA inh inactive and Beta cell apopt inactive.
Screening COc1cccc(-c2cc(C(=O)N3CC4(C)CC3CC(C)(C)C4)no2)c1 (stereo unspecified) returned T cruzi repl inactive, CSC inhib inactive, Calb FLC inactive, HIF act inactive and Beta cell apopt inactive.
CC(=O)N(CCCc1ccc(C(C)(C)C)cc1)CCCN(C)C was read as T cruzi repl 73, CSC inhib inactive, Calb FLC inactive, HIF act inactive, PolyA inh inactive and Beta cell apopt inactive.
`COc1ccccc1NC(=O)CC1C(=O)Nc2ccccc2N1C(=O)c1ccccc1` (stereo unspecified) gave T cruzi repl inactive, CSC inhib inactive, Calb FLC inactive, HIF act inactive, PolyA inh inactive and Beta cell apopt inactive.
Cn1cccc1C(=O)NC(=O)COC(=O)c1ccc(S(C)(=O)=O)c([N+](=O)[O-])c1 was read as CSC inhib inactive and Beta cell apopt inactive.
`O=C(/C=C/c1ccco1)Nc1nc(-c2ccccn2)cs1` gave T cruzi repl 59.6, CSC inhib inactive, Calb FLC inconclusive, HIF act inactive, PolyA inh inactive and Beta cell apopt inactive.
Screening c1ccc(Cn2c3ccccc3c3nnc(SCCN4CCCCC4)nc32)cc1 returned T cruzi repl 69.0, CSC inhib inactive, Calb FLC inactive, HIF act inactive, PolyA inh inactive and Beta cell apopt inactive.
For COc1ccc(-n2c(-c3ccc(Br)cc3)c[n+]3c2SC(C)C3)cc1 (stereo unspecified) the results were T cruzi repl 90, Calb FLC 88, HIF act inactive and PolyA inh inactive.
For CCCCOC(=O)Nc1nnc(C(C)C)s1 the results were T cruzi repl 64, CSC inhib inactive, Calb FLC inactive, HIF act inactive, PolyA inh inactive and Beta cell apopt inactive.
For COc1ccc(Nc2nc(C(C)(C)C)nc3c2nnn3Cc2ccccc2Cl)cc1OC the results were T cruzi repl inactive, CSC inhib inactive, Calb FLC inactive, HIF act inactive, PolyA inh inactive and Beta cell apopt inactive.
`COc1ccccc1Nc1nc(N)nc(CSC(=S)N2CCC(C)CC2)n1` gave T cruzi repl inactive, CSC inhib inactive, Calb FLC inactive, HIF act inactive, PolyA inh inactive and Beta cell apopt inactive.
